Reference: ChEMBL document CHEMBL3792298, “Design, synthesis and in vitro evaluation studies of sulfonyl-amino-acetamides as small molecule BACE-1 inhibitors” (Bioorg Med Chem, 2016)

How the values were obtained:
Beta-secretase 1 [1] = target: T1, Beta-secretase 1 (Homo sapiens, UniProt P56817); test: Inhibition of human BACE1 expressed in recombinant baculovirus-infected insect cells using rhodamine conjugated APP-based EVNLDAEFK as substrate at 10 uM after 60 mins by FRET analysis
Procedure, shortened: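 Commercial BACE-1 FRET kit run per supplier protocol, with 3X BACE-1 enzyme (1U/ml) in 50mM sodium acetate buffer, pH 4.5. Compounds were made as 10mM DMSO stocks and diluted in buffer to a final 10µM. After 60 min incubation, fluorescence was read with excitation at 545 nm. Percent inhibition is given as mean ± S.D. of triplicate independent experiments.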

Beta-secretase 1 [2] = target: T1, Beta-secretase 1; test: Inhibition of human BACE1 expressed in recombinant baculovirus-infected insect cells using rhodamine conjugated APP-based EVNLDAEFK as substrate after 60 mins by FRET analysis
Procedure, shortened: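 FRET cleavage assay from a commercial BACE-1 kit, following supplier protocol. It used 3X BACE-1 enzyme (1U/ml) in 50mM sodium acetate buffer, pH 4.5. Test compounds were prepared as 10mM DMSO stocks and diluted with buffer. After 60 min incubation, fluorescence was read at 545 nm excitation.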

T1 sequence (P56817 whole entry): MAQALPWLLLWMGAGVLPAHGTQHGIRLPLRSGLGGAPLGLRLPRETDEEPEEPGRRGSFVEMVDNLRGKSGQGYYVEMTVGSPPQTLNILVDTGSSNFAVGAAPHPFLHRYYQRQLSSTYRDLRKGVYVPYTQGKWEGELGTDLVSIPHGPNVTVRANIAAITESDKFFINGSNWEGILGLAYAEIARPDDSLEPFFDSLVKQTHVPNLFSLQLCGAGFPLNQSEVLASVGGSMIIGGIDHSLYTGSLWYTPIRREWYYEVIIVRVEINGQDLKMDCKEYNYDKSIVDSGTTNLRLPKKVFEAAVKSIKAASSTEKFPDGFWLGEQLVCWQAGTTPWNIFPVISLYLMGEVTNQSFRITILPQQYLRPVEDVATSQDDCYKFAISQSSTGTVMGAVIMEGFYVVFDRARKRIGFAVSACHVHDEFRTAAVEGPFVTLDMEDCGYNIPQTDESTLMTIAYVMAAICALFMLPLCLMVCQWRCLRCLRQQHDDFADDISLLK

SMILES | inhibition (Beta-secretase 1 [1]) [%] | IC50 (Beta-secretase 1 [2]) [µM]
O=C(CNS(=O)(=O)c1cccc([N+](=O)[O-])c1)Nc1cccc(Cl)c1 | 42.1 | –
O=C(CNS(=O)(=O)c1ccccc1[N+](=O)[O-])Nc1ccccc1 | 14.9 | –
O=C(CNS(=O)(=O)c1ccc(Cl)cc1)Nc1ccc(Cl)cc1 | 34.8 | –
Cc1ccccc1S(=O)(=O)NCC(=O)Nc1ccccc1 | 18.5 | –
Cc1ccc(S(=O)(=O)NCC(=O)Nc2ccccc2)cc1 | 21.9 | –
O=C(CNS(=O)(=O)c1ccccc1)Nc1ccc(Cl)cc1 | 5.09 | –
O=C(CNS(=O)(=O)c1ccc([N+](=O)[O-])cc1)Nc1ccc(Cl)cc1 | 9.89 | –
O=C(CNS(=O)(=O)c1cccc([N+](=O)[O-])c1)Nc1ccc(Cl)cc1 | 29.5 | –
COc1ccc(S(=O)(=O)NCC(=O)Nc2cccc(Cl)c2)cc1 | 38.3 | –
O=C(CNS(=O)(=O)c1ccccc1[N+](=O)[O-])Nc1cccc(Cl)c1 | 17.5 | –
O=C(CNS(=O)(=O)c1ccccc1)Nc1cccc(Cl)c1 | 4.83 | –
O=C(CNS(=O)(=O)c1cccc([N+](=O)[O-])c1)Nc1ccccc1 | 42 | –
CC(=O)Nc1ccc(S(=O)(=O)NCC(=O)Nc2ccccc2)cc1 | 28.9 | –
COc1ccc(S(=O)(=O)NCC(=O)Nc2ccccc2)cc1 | 28.6 | –
CC(=O)Nc1ccc(S(=O)(=O)NCC(=O)Nc2ccc(Cl)cc2)cc1 | 37.1 | –
O=C(CNS(=O)(=O)c1ccccc1[N+](=O)[O-])Nc1ccc(Cl)cc1 | 18.5 | –
O=C(CNS(=O)(=O)c1ccc(Cl)cc1)Nc1ccccc1 | 22.8 | –
O=C(CNS(=O)(=O)c1ccc([N+](=O)[O-])cc1)Nc1cccc(Cl)c1 | 17 | –
O=C(CNS(=O)(=O)c1ccccc1)Nc1ccccc1 | 8.72 | –
COc1ccc(S(=O)(=O)NCC(=O)Nc2ccc(Cl)cc2)cc1 | 35.1 | –
O=C(CNS(=O)(=O)c1ccc([N+](=O)[O-])cc1)Nc1ccccc1 | 5.03 | –
CC(=O)Nc1ccc(S(=O)(=O)NCC(=O)Nc2cccc(Cl)c2)cc1 | 52.9 | –

Second part, the compound after the results:

inhibition (Beta-secretase 1 [1]) [%] | IC50 (Beta-secretase 1 [2]) [µM] | SMILES
21.6 | – | Cc1ccc(NC(=O)CNS(=O)(=O)c2ccccc2[N+](=O)[O-])c(C)c1
31.8 | – | Cc1ccc(S(=O)(=O)NCC(=O)Nc2cccc(Cl)c2)cc1
41 | – | Cc1ccc(NC(=O)CNS(=O)(=O)c2cccc([N+](=O)[O-])c2)c(C)c1
28.4 | – | COc1ccc(S(=O)(=O)NCC(=O)Nc2ccc(C)cc2C)cc1
5.38 | – | Cc1ccc(NC(=O)CNS(=O)(=O)c2ccccc2)c(C)c1
35.9 | – | Cc1ccc(NC(=O)CNS(=O)(=O)c2ccc(Cl)cc2)c(C)c1
48.6 | – | O=C(CNS(=O)(=O)c1ccc(Cl)cc1)Nc1cccc(Cl)c1
9.49 | – | Cc1ccc(NC(=O)CNS(=O)(=O)c2ccc([N+](=O)[O-])cc2)c(C)c1
61.9 | 7.9 | CC(=O)Nc1ccc(S(=O)(=O)NCC(=O)Nc2ccc(C)cc2C)cc1
35 | – | Cc1ccc(S(=O)(=O)NCC(=O)Nc2ccc(C)cc2C)cc1
25.3 | – | Cc1ccc(S(=O)(=O)NCC(=O)Nc2ccc(Cl)cc2)cc1
